Assay results from ChEMBL document CHEMBL1151962, “Identification of N,1,4,4-tetramethyl-8-{[4-(4-methylpiperazin-1-yl)phenyl]amino}-4,5-dihydro-1H-pyrazolo[4,3-h]quinazoline-3-carboxamide (PHA-848125), a potent, orally available cyclin dependent kinase inhibitor” (J Med Chem, 2009).
≈ marks a conversion by molar mass, not a printed value.

What was measured:
[1] = Half life in fasted nu/nu mouse at 10 mg/kg, po by LC/MS/MS analysis; type: ADME, organism-based; parameters: dose 10 mg/kg, route oral; conditions: in vivo
In short: (§1)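 Overnight-fasted male Nu/Nu mice received a single 10 mg/kg dose iv or orally, in 5% dextrose vehicle, given as the hydrochloride salt. Three mice per route. Saphenous vein blood was drawn predose and at 0.083 (iv) or 0.25 (po), 0.5, 1, 6 and 24 h. Samples were spun at 10000g for 3 min at 4 °C, and plasma was stored at -80 °C until analysis.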

[2] = Oral bioavailability in fasted nu/nu mouse at 10 mg/kg by LC/MS/MS analysis; type: ADME, organism-based; conditions: in vivo; in short: as §1
[3] = Cmax in fasted nu/nu mouse at 10 mg/kg, po by LC/MS/MS analysis; type: ADME, organism-based; parameters: dose 10 mg/kg, route oral; conditions: in vivo; in short: as §1
[4] = AUC in fasted nu/nu mouse at 10 mg/kg, po LC/MS/MS analysis; type: ADME, organism-based; parameters: dose 10 mg/kg, route oral; conditions: plasma; in short: as §1
[5] = Clearance in fasted nu/nu mouse at 10 mg/kg, iv by LC/MS/MS analysis; type: ADME, organism-based; parameters: dose 10 mg/kg, route intravenous; conditions: in vivo; in short: as §1
[6] = Half life in fasted nu/nu mouse at 10 mg/kg, iv by LC/MS/MS analysis; type: ADME, organism-based; parameters: dose 10 mg/kg, route intravenous; conditions: in vivo; in short: as §1
[7] = Solubility in 5% dextrose; type: physicochemical
Cytochrome P450 3A4 = Cytochrome P450 3A4 (Homo sapiens, UniProt P08684); test: Inhibition of human CYP3A4 assessed as compound remaining by LC/MS/MS analysis; type: ADME; parameters: concentration or dose not given beside the values
[8] = Volume of distribution at steady state in fasted nu/nu mouse at 10 mg/kg, iv by LC/MS/MS analysis; type: ADME, organism-based; parameters: dose 10 mg/kg, route intravenous; conditions: in vivo, read-out: Vdss; in short: as §1
Homo sapiens = species on record: Homo sapiens; test: Protein binding in human plasma; conditions: read-out: PPB (converted)
[9] = Solubility at pH 7; type: physicochemical; conditions: buffer
[10] = biological target: Cyclin-dependent kinase 2 (Homo sapiens, UniProt P24941); test: Inhibition of CDK2/Cyclin A
A2780 = test: Antiproliferative activity against human A2780 cells after 72 hrs by cell Titer_Glo assay; type: functional, cell-based; conditions: A2780, 72 h
In short: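 A2780 cells were seeded at 10000–30000 cells/cm² in medium with 10% FCS. After 24 h they were treated with serial dilutions of compound, in two replicates. Cell amount was read by Cell Titer Glo 72 h after treatment. IC50 came from sigmoidal fitting.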

Aurora kinase A = biological target: T1, Aurora kinase A (Homo sapiens, UniProt O14965); test: Inhibition of Aurora A
T1 sequence (O14965 whole entry): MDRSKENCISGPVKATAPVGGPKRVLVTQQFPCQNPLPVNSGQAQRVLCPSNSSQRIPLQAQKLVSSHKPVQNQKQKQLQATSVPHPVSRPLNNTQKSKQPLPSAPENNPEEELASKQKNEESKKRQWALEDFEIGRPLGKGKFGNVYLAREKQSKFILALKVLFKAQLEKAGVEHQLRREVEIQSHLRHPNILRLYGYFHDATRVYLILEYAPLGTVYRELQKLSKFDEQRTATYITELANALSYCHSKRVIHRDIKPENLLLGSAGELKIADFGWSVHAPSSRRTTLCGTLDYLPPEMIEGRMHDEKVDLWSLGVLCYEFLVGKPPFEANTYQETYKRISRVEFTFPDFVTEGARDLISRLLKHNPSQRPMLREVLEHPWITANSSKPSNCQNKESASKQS

Sequence of Cytochrome P450 3A4 (P08684 whole entry): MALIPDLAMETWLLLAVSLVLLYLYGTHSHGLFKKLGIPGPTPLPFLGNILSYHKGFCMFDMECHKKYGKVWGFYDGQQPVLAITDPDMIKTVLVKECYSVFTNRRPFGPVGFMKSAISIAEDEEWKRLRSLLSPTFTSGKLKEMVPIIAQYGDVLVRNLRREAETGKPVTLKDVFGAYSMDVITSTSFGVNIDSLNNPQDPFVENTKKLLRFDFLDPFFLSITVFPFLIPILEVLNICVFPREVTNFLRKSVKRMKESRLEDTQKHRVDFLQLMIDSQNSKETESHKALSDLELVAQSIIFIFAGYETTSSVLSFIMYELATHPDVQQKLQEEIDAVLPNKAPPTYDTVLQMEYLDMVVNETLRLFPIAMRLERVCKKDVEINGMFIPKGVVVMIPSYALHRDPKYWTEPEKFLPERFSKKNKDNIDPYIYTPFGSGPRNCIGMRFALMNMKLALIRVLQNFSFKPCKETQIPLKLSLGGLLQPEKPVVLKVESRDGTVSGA

| Compound | half-life [1] | bioavailability [2] | Cmax [3] | AUC [4] | clearance [5] | half-life [6] | solubility [7] | Activity (Cytochrome P450 3A4) | Vd [8] | fraction unbound (Homo sapiens) | solubility [9] | IC50 [10] | IC50 (A2780) | IC50 (Aurora kinase A) |
| --- | --- | --- | --- | --- | --- | --- | --- | --- | --- | --- | --- | --- | --- | --- |
| CNC(=O)c1nn(C)c2c1C(C)(C)Cc1cnc(Nc3ccc(CN4CCN(C)CC4)cc3)nc1-2.Cl | 4.2 h | 42% | 770 nM | 3.37 µM·h | 31.6 mL/min/kg | 1.8 h | 10000 µg/mL | 50% | 3.23 L/kg | 0.01 | – | – | – | – |
| CN1CCN(c2ccc(Nc3ncc4c(n3)-c3c(c(C(N)=O)nn3C)C(C)(C)C4)cc2)CC1.Cl | – | – | – | – | – | – | 3400 µg/mL | 82% | – | 0.01 | – | – | – | – |
| CNC(=O)c1nn(C)c2c1C(C)(C)Cc1cnc(Nc3ccc(CN(C)C)cc3)nc1-2 | – | – | – | – | – | – | – | – | – | – | 206 µM (≈ 86.4 µg/mL) | 0.035 µM | 0.11 µM | > 5 µM |

The remaining lines, values ahead:

| half-life [1] | bioavailability [2] | Cmax [3] | AUC [4] | clearance [5] | half-life [6] | solubility [7] | Activity (Cytochrome P450 3A4) | Vd [8] | fraction unbound (Homo sapiens) | solubility [9] | IC50 [10] | IC50 (A2780) | IC50 (Aurora kinase A) | Compound |
| --- | --- | --- | --- | --- | --- | --- | --- | --- | --- | --- | --- | --- | --- | --- |
| 3.9 h | 38% | 600 nM | 2.51 µM·h | 43.7 mL/min/kg | 1.9 h | 10000 µg/mL | 63% | 5.27 L/kg | – | – | – | – | – | CNC(=O)c1nn(C)c2c1C(C)(C)Cc1cnc(Nc3ccc(OC4CCN(C)CC4)cc3)nc1-2.Cl |
| – | – | – | – | – | – | – | – | – | – | 162 µM (≈ 76.9 µg/mL) | 0.059 µM | 0.57 µM | 1.18 µM | CNC(=O)c1nn(C)c2c1C(C)(C)Cc1cnc(Nc3cccc(CN4CCN(C)CC4)c3)nc1-2 |
